# Test system: U2OS
# Test: Multiplex assay against U2OS
# Type: toxicity, cell-based
# Details: human
# In short: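 Live cells were stained at seeding with Hoechst33342, BioTracker Green Microtubule Cytoskeleton Dye, MitoTracker Red and Annexin V Alexa Fluor 680. Following compound addition, they were imaged on a CQ1 microscope at 37°C and 5% CO2 and gated by CellPathfinder machine learning into Hoechst high-intensity objects or normal cells, with normal cells split into healthy, pyknosed or fragmented nuclei and pyknosed cells into mitotic or apoptotic. Tubulin, mitochondrial-mass and membrane-permeability phenotypes are per cents of healthy-nucleus cells.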
# [1] = 12 h, 1 µM, compound concentration 1 uM, replicate 1
# [2] = 12 h, 1 µM, compound concentration 1 uM, replicate 2
# [3] = 12 h, 10 µM, compound concentration 10 uM, replicate 1
# [4] = 12 h, 10 µM, compound concentration 10 uM, replicate 2
# [5] = 24 h, 1 µM, compound concentration 1 uM, replicate 1
# [6] = 24 h, 1 µM, compound concentration 1 uM, replicate 2
# [7] = 24 h, 10 µM, compound concentration 10 uM, replicate 1
# [8] = 24 h, 10 µM, compound concentration 10 uM, replicate 2
# [9] = 48 h, 1 µM, compound concentration 1 uM, replicate 1
# [10] = 48 h, 1 µM, compound concentration 1 uM, replicate 2
# [11] = 48 h, 10 µM, compound concentration 10 uM, replicate 1
# [12] = 48 h, 10 µM, compound concentration 10 uM, replicate 2
smiles,measurement,setting,value
CCc1nn(CCCN2CCN(c3cccc(Cl)c3)CC2)c(=O)n1CCOc1ccccc1.Cl [NEFAZODONE HYDROCHLORIDE],Population Apoptotic (%),[1],42%
same,Population Fragmented Nuclei (%),[1],11%
same,Population Healthy Nuclei (%),[1],67%
same,Population Hoechst High Intensity Objects (%),[1],9%
same,Population Membrane Permeable-Phenotype (%),[1],1%
same,Population Mitochondria Different-Phenotype (%),[1],27%
same,Population Mitotic Cells (%),[1],57%
same,Population Normal (%),[1],90%
same,Population Pyknosed Nuclei (%),[1],20%
same,Population Tubulin-Different-Phenotype (%),[1],28%
same,Population Apoptotic (%),[2],0%
same,Population Fragmented Nuclei (%),[2],8%
same,Population Healthy Nuclei (%),[2],89%
same,Population Hoechst High Intensity Objects (%),[2],6%
same,Population Membrane Permeable-Phenotype (%),[2],3%
same,Population Mitochondria Different-Phenotype (%),[2],9%
same,Population Mitotic Cells (%),[2],100%
same,Population Normal (%),[2],93%
same,Population Pyknosed Nuclei (%),[2],1%
same,Population Tubulin-Different-Phenotype (%),[2],29%
same,Total Cell Count,[2],68
same,Population Apoptotic (%),[3],71%
same,Population Fragmented Nuclei (%),[3],13%
same,Population Healthy Nuclei (%),[3],55%
same,Population Hoechst High Intensity Objects (%),[3],5%
same,Population Membrane Permeable-Phenotype (%),[3],56%
same,Population Mitochondria Different-Phenotype (%),[3],100%
same,Population Mitotic Cells (%),[3],28%
same,Population Normal (%),[3],94%
same,Population Pyknosed Nuclei (%),[3],31%
same,Population Tubulin-Different-Phenotype (%),[3],100%
same,Total Cell Count,[3],150
same,Population Apoptotic (%),[4],69%
same,Population Fragmented Nuclei (%),[4],9%
same,Population Healthy Nuclei (%),[4],69%
same,Population Hoechst High Intensity Objects (%),[4],3%
same,Population Membrane Permeable-Phenotype (%),[4],60%
same,Population Mitochondria Different-Phenotype (%),[4],97%
same,Population Mitotic Cells (%),[4],30%
same,Population Normal (%),[4],96%
same,Population Pyknosed Nuclei (%),[4],20%
same,Population Tubulin-Different-Phenotype (%),[4],97%
same,Total Cell Count,[4],61
same,Population Apoptotic (%),[5],32%
same,Population Fragmented Nuclei (%),[5],10%
same,Population Healthy Nuclei (%),[5],73%
same,Population Hoechst High Intensity Objects (%),[5],6%
same,Population Membrane Permeable-Phenotype (%),[5],3%
same,Population Mitochondria Different-Phenotype (%),[5],21%
same,Population Mitotic Cells (%),[5],68%
same,Population Normal (%),[5],93%
same,Population Pyknosed Nuclei (%),[5],15%
same,Population Tubulin-Different-Phenotype (%),[5],22%
same,Population Apoptotic (%),[6],50%
same,Population Fragmented Nuclei (%),[6],8%
same,Population Healthy Nuclei (%),[6],85%
same,Population Hoechst High Intensity Objects (%),[6],2%
same,Population Membrane Permeable-Phenotype (%),[6],1%
same,Population Mitochondria Different-Phenotype (%),[6],15%
same,Population Mitotic Cells (%),[6],50%
same,Population Normal (%),[6],97%
same,Population Pyknosed Nuclei (%),[6],5%
same,Population Tubulin-Different-Phenotype (%),[6],33%
same,Total Cell Count,[6],71
same,Population Apoptotic (%),[7],82%
same,Population Fragmented Nuclei (%),[7],17%
same,Population Healthy Nuclei (%),[7],49%
same,Population Hoechst High Intensity Objects (%),[7],7%
same,Population Membrane Permeable-Phenotype (%),[7],72%
same,Population Mitochondria Different-Phenotype (%),[7],98%
same,Population Mitotic Cells (%),[7],17%
same,Population Normal (%),[7],92%
same,Population Pyknosed Nuclei (%),[7],33%
same,Population Tubulin-Different-Phenotype (%),[7],100%
same,Total Cell Count,[7],172
same,Population Apoptotic (%),[8],80%
same,Population Fragmented Nuclei (%),[8],22%
same,Population Healthy Nuclei (%),[8],56%
same,Population Hoechst High Intensity Objects (%),[8],1%
same,Population Membrane Permeable-Phenotype (%),[8],80%
same,Population Mitochondria Different-Phenotype (%),[8],100%
same,Population Mitotic Cells (%),[8],20%
same,Population Normal (%),[8],98%
same,Population Pyknosed Nuclei (%),[8],20%
same,Total Cell Count,[8],72
same,Population Apoptotic (%),[9],46%
same,Population Fragmented Nuclei (%),[9],9%
same,Population Healthy Nuclei (%),[9],73%
same,Population Hoechst High Intensity Objects (%),[9],5%
same,Population Membrane Permeable-Phenotype (%),[9],3%
same,Population Mitochondria Different-Phenotype (%),[9],15%
same,Population Mitotic Cells (%),[9],53%
same,Population Normal (%),[9],94%
same,Population Pyknosed Nuclei (%),[9],16%
same,Population Tubulin-Different-Phenotype (%),[9],14%
same,Population Apoptotic (%),[10],16%
same,Population Fragmented Nuclei (%),[10],5%
same,Population Healthy Nuclei (%),[10],88%
same,Population Hoechst High Intensity Objects (%),[10],1%
same,Population Membrane Permeable-Phenotype (%),[10],2%
same,Population Mitochondria Different-Phenotype (%),[10],18%
same,Population Mitotic Cells (%),[10],83%
same,Population Normal (%),[10],98%
same,Population Pyknosed Nuclei (%),[10],5%
same,Population Tubulin-Different-Phenotype (%),[10],46%
same,Total Cell Count,[10],67
same,Population Apoptotic (%),[11],82%
same,Population Fragmented Nuclei (%),[11],24%
same,Population Healthy Nuclei (%),[11],41%
same,Population Membrane Permeable-Phenotype (%),[11],83%
same,Population Mitochondria Different-Phenotype (%),[11],97%
same,Population Mitotic Cells (%),[11],17%
same,Population Pyknosed Nuclei (%),[11],34%
same,Total Cell Count,[11],246
same,Population Apoptotic (%),[12],66%
same,Population Fragmented Nuclei (%),[12],14%
same,Population Healthy Nuclei (%),[12],43%
same,Population Hoechst High Intensity Objects (%),[12],8%
same,Population Membrane Permeable-Phenotype (%),[12],85%
same,Population Mitochondria Different-Phenotype (%),[12],100%
same,Population Mitotic Cells (%),[12],33%
same,Population Normal (%),[12],91%
same,Population Pyknosed Nuclei (%),[12],42%
same,Population Tubulin-Different-Phenotype (%),[12],100%
same,Total Cell Count,[12],110

# Reference: ChEMBL document CHEMBL4689842, “EUbOPEN Chemogenomics Library wave 1” (2021)
